Test results from ChEMBL document CHEMBL2016445, “Discovery of a novel class of potent and orally bioavailable sphingosine 1-phosphate receptor 1 antagonists” (J Med Chem, 2012).

Legend:
[1] = Drug uptake in nu/nu homozygous mouse plasma at 100 mg/kg, po as a suspension in 10% NMP/corn oil after 4 hrs by HPLC/MS/MS analysis; type: ADME, organism-based; set-up: dose 100 mg/kg, route oral
Procedure, shortened: (§1)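 Female Nu/Nu mice (~8 wk, 20-22 g) given a single 100 mpk oral dose at 10 mL/kg. Vehicles: 10% EtOH/45% or 40% PEG400/water + 1 molar equiv HCl, 10% EtOH/40% PEG400/20% Captisol + HCl, or 10% NMP/90% corn oil. Heparinized blood collected 1 and 4 h post-dose; plasma analysed by HPLC/MS/MS.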

[2] = Metabolic stability of the compound in mouse liver microsomes assessed as compound oxidation measuring disappearance of compound at 15 uM after 30 mins by LC/MS/MS analysis; type: ADME, Microsome; conditions: read-out: Drug degradation
Procedure, shortened: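 Incubated in duplicate for 30 min at 37 °C: 15 µM compound, 0.15% DMSO, 0.5 mg/mL mouse liver microsomes, 1 mM NADPH, 100 mM potassium phosphate pH 7.4. Stopped with acetonitrile containing 0.1% formic acid. Parent remaining measured by LC/MS/MS; disappearance calculated relative to no-NADPH controls.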

[3] = molecular target: Cytochrome P450 2D6 (Homo sapiens, UniProt P10635); assay: Inhibition of human CYP2D6 using bufuralol as substrate by LC/MS/MS analysis; type: ADME
Chain of Cytochrome P450 2D6 (P10635 whole entry): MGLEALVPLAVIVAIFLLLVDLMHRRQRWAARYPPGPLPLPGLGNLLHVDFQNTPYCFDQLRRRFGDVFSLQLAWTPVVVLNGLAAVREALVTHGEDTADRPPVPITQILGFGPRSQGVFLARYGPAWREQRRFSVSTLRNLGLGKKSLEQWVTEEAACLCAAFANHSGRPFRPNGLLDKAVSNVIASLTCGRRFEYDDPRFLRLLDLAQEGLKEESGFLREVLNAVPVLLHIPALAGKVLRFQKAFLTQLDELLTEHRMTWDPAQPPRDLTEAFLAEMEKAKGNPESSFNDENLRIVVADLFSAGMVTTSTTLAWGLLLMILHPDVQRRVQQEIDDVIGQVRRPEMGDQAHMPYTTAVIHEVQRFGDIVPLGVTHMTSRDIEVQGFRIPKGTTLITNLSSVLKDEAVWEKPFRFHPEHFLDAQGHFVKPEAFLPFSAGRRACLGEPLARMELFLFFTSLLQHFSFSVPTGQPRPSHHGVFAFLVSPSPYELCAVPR
Procedure, shortened: (§2)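 Pooled human liver microsomes in 100 mM potassium phosphate, pH 7.4, at 37 °C with 1000 µM NADPH for 15 min. Microsomes 0.15 mg/mL for CYP2C9 and CYP2D6, 0.25 mg/mL for CYP3A4. Inhibitor tested at six concentrations (0.2–50 µM). Reactions quenched with acetonitrile; metabolite measured by LC/MS/MS; IC50 from 4-parameter sigmoidal fit.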

[4] = molecular target: Cytochrome P450 3A4 (Homo sapiens, UniProt P08684); assay: Inhibition of human CYP3A4 using testosterone as substrate by LC/MS/MS analysis; type: ADME; procedure, shortened: as §2
Chain of Cytochrome P450 3A4 (P08684 whole entry): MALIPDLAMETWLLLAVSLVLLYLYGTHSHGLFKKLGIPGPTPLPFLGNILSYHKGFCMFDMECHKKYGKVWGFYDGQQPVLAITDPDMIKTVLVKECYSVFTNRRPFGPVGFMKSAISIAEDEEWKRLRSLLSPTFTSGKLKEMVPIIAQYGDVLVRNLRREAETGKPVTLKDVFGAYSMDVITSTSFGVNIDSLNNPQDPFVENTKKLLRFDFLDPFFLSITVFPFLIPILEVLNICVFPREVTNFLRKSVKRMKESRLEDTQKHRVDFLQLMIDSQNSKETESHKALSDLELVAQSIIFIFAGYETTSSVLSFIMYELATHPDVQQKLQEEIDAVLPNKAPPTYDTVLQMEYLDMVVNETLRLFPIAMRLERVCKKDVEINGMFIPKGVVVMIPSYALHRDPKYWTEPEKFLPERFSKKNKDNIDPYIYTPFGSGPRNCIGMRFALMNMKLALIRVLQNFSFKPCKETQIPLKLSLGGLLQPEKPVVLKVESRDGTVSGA

[5] = molecular target: Sphingosine 1-phosphate receptor 2 (Homo sapiens, UniProt O95136); assay: Antagonist activity at S1P2 receptor expressed in HEK293 cells assessed as inhibition of S1P-induced tango beta-arrestin recruitment preincubated for 30 mins prior S1P addition measured after 16 to 18 hrs by luciferase reporter gene assay; type: functional, cell-based
Chain of Sphingosine 1-phosphate receptor 2 (O95136 whole entry): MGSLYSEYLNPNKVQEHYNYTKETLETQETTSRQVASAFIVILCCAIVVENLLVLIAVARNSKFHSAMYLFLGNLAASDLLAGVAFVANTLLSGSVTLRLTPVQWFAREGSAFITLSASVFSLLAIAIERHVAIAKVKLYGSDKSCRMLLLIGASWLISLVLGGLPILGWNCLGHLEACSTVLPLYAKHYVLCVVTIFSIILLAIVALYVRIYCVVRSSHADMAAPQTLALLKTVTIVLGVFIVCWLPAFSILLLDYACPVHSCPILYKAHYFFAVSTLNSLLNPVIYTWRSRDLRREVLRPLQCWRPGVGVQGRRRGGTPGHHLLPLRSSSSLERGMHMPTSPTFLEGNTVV

[6] = molecular target: T1, Sphingosine 1-phosphate receptor 1 (Homo sapiens, UniProt P21453); assay: Antagonist activity at S1P1 receptor expressed in HEK293 cells assessed as inhibition of S1P-induced tango beta-arrestin recruitment preincubated for 30 mins prior S1P addition measured after 16 to 18 hrs by luciferase reporter gene assay; type: functional, cell-based
T1 sequence (P21453 whole entry): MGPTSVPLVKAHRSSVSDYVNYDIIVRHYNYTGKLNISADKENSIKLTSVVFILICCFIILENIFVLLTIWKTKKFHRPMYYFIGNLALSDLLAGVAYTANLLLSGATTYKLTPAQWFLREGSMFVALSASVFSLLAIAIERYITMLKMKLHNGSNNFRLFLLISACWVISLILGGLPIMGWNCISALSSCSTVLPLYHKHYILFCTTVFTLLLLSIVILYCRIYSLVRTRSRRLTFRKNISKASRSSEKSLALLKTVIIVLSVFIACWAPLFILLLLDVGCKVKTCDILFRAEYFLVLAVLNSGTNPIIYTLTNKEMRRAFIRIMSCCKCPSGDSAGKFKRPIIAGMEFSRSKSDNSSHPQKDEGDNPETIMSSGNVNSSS

[7] = molecular target: Cytochrome P450 2C9 (Homo sapiens, UniProt P11712); assay: Inhibition of human CYP2C9 using tolbutamide as substrate by LC/MS/MS analysis; type: ADME; procedure, shortened: as §2
Chain of Cytochrome P450 2C9 (P11712 whole entry): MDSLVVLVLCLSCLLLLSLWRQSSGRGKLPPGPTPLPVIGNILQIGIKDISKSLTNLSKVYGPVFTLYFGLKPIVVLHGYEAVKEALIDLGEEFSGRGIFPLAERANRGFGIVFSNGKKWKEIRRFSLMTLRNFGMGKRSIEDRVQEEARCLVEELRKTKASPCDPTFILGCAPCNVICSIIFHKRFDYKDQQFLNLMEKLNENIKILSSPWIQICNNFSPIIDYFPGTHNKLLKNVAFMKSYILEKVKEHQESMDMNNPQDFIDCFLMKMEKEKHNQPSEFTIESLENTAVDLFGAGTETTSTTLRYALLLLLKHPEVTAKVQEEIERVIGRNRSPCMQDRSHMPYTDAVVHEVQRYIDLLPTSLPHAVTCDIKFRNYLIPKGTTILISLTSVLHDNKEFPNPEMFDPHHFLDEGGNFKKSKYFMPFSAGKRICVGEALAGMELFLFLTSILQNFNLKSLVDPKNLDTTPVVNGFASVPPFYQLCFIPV

[8] = molecular target: T1, Sphingosine 1-phosphate receptor 1; assay: Antagonist activity at S1P1 receptor expressed in HEK293 cells assessed as inhibition of S1P-induced cAMP response after 90 mins by spectrophotometry; type: functional, cell-based
[9] = Drug uptake in nu/nu homozygous mouse plasma at 100 mg/kg, po as a suspension in 10% NMP/corn oil after 24 hrs by HPLC/MS/MS analysis; type: ADME, organism-based; set-up: dose 100 mg/kg, route oral
[10] = molecular target: Sphingosine 1-phosphate receptor 3 (Homo sapiens, UniProt Q99500); assay: Antagonist activity at S1P3 receptor expressed in HEK293 cells assessed as inhibition of S1P-induced tango beta-arrestin recruitment preincubated for 30 mins prior S1P addition measured after 16 to 18 hrs by luciferase reporter gene assay; type: functional, cell-based
Chain of Sphingosine 1-phosphate receptor 3 (Q99500 whole entry): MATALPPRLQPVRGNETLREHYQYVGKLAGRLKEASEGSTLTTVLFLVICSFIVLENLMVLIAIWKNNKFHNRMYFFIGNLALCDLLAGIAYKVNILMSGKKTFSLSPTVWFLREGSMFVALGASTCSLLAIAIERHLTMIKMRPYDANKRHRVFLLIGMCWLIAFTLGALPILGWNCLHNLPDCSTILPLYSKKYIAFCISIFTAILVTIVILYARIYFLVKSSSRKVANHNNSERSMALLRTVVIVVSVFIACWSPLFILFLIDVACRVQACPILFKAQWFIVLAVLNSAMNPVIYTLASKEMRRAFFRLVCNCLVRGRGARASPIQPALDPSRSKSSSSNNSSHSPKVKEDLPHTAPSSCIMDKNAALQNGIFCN

[11] = Antitumor activity against human MDA-MB-231T cells xenografted in athymic nude mouse assessed as tumor growth inhibition at 100 mg/kg, po qd for 14 days post implantation measured for 14 days; type: functional; conditions: 336 h, read-out: TGI
Procedure, shortened: (§3)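 MDA-MB-231T cells grown in DMEM with 10% FBS. 1 x 10⁶ cells in ice-cold HBSS implanted into the mammary fat pad of female athymic nude (NCr) mice, 5-8 wk. Daily oral dosing at 10 mL/kg, solutions made fresh daily. Tumor weight measured twice weekly; TGI calculated against vehicle and staging-day weights; 2-tailed t-test, p<0.05.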

[12] = Drug uptake in nu/nu homozygous mouse plasma at 100 mg/kg, po as a solution in 10% EtOH/40% PEG400/water + 1:1 HCl after 1 hr by HPLC/MS/MS analysis; type: ADME, organism-based; set-up: dose 100 mg/kg, route oral; procedure, shortened: as §1
[13] = Antitumor activity against human MDA-MB-231T cells xenografted in athymic nude mouse assessed as tumor growth inhibition at 300 mg/kg, po qd for 14 days post implantation measured for 14 days; type: functional; conditions: 336 h, read-out: TGI; procedure, shortened: as §3
[14] = Drug uptake in nu/nu homozygous mouse plasma at 100 mg/kg, po as a solution in 10% EtOH/40% PEG400/water + 1:1 HCl after 4 hrs by HPLC/MS/MS analysis; type: ADME, organism-based; set-up: dose 100 mg/kg, route oral; procedure, shortened: as §1
[15] = test system: Mus musculus; assay: Toxicity in athymic nude mouse xenografted with human MDA-MB-231T cells assessed as body weight loss at 300 mg/kg, po qd for 14 days post implantation measured for 14 days; type: organism-based; set-up: dose 300 mg/kg, route oral; conditions: in vivo, 336 h
Procedure, shortened: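 Female NCr athymic nude mice bearing mammary fat pad MDA-MB-231T tumors (1 x 10⁶ cells). Dosed orally once daily at 10 mL/kg from fresh solutions. Body weights recorded daily; clinical signs and survival monitored daily.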

[16] = Drug uptake in nu/nu homozygous mouse plasma at 100 mg/kg, po as a suspension in 10% NMP/corn oil after 1 hr by HPLC/MS/MS analysis; type: ADME, organism-based; set-up: dose 100 mg/kg, route oral; procedure, shortened: as §1

## O=C(Nc1ccc(Oc2ccc(F)cc2)cc1)[C@@H]1C[C@@H](Cc2ccc(F)cc2)CN1C(=O)Cn1cncn1
[1]
  concentration at 4 h: 104 µM
[2]
  metabolised at 0.5 h, 15 µM: 8%
[3]
  IC50: 7370 nM
[4]
  IC50: 12600 nM
[5]
  IC50: > 10000 nM
[6]
  IC50: 13 nM
[7]
  IC50: 2190 nM
[8]
  IC50: 5.8 nM
[9]
  concentration at 24 h: 18 µM
[10]
  IC50: > 10000 nM

## O=C(Cc1cnc[nH]1)N[C@@H](COCc1ccccc1)C(=O)Nc1ccc(Oc2cccc(Cl)c2)cc1
[8]
  IC50: 96 nM

## O=C(Nc1ccc(Oc2ccc(F)cc2)cc1)[C@@H]1C[C@@H](c2ccccc2)CN1C(=O)Cn1cncn1
[8]
  IC50: 492 nM

## O=C(CCCC(=O)c1cccs1)NC(COCc1ccccc1)C(=O)Nc1ccc(Oc2ccccc2)cc1 (racemic)
[8]
  IC50: 286 nM

## O=C(Cc1ccccc1F)N[C@@H](COCc1ccccc1)C(=O)Nc1ccc(Oc2ccccc2)cc1
[8]
  IC50: 500 nM

## O=C(Nc1ccc(Oc2ccc(F)cc2)cc1)[C@H]1C[C@H](Cc2ccc(F)cc2)CN1C(=O)Cn1ccnn1
[8]
  IC50: > 1000 nM

## O=C(Nc1ccc(Oc2ccc(F)cc2)cc1)[C@@H]1C[C@@H](Cc2ccc(F)cc2)CN1C(=O)Cn1nccn1
[1]
  concentration at 4 h: 23 µM
[3]
  IC50: > 50000 nM
[4]
  IC50: > 20000 nM
[5]
  IC50: > 10000 nM
[11]
  inhibition in vivo at 100 mg/kg: 60%
[6]
  IC50: 21 nM
[7]
  IC50: 17400 nM
[8]
  IC50: 4.8 nM
[9]
  concentration at 24 h: 2 µM
[10]
  IC50: > 10000 nM

## O=C(Nc1ccc(Oc2ccc(F)cc2)cc1)[C@@H]1C[C@@H](c2ccccc2)CN1C(=O)Cc1cnc[nH]1
[1]
  concentration at 4 h: 27.2 µM
[3]
  IC50: 663 nM
[4]
  IC50: 301 nM
[7]
  IC50: 213 nM
[8]
  IC50: 158 nM
[9]
  concentration at 24 h: 5 µM

## O=C(Cc1cnc[nH]1)N[C@@H](COCc1ccccc1)C(=O)Nc1ccc(Cc2ccccc2)cc1
[8]
  IC50: > 10000 nM

## O=C(Nc1ccc(Oc2ccc(F)cc2)cc1)[C@@H]1C[C@@H](Cc2ccccc2)CN1C(=O)Cn1cncn1
[1]
  concentration at 4 h: 86.4 µM
[2]
  metabolised at 0.5 h, 15 µM: 13%
[3]
  IC50: 392 nM
[4]
  IC50: > 20000 nM
[5]
  IC50: > 10000 nM
[6]
  IC50: 45 nM
[7]
  IC50: 2290 nM
[8]
  IC50: 6.8 nM
[9]
  concentration at 24 h: 8.3 µM
[10]
  IC50: > 10000 nM

## O=C(N[C@@H](COCc1ccccc1)C(=O)Nc1ccc(Oc2ccccc2)cc1)c1cnc[nH]1
[8]
  IC50: > 1000 nM

## O=C(Cc1cnc[nH]1)N[C@@H](COCc1ccccc1)C(=O)Nc1ccc(Oc2ccccc2)c(Cl)c1
[8]
  IC50: 211 nM

## C[C@H](NC(=O)Cc1cnc[nH]1)C(=O)Nc1ccc(Oc2ccc(Cl)cc2)cc1
[8]
  IC50: 752 nM

## CN(CC(=O)N[C@@H](COCc1ccccc1)C(=O)Nc1ccc(Oc2ccccc2)cc1)C(=O)c1ccccc1
[8]
  IC50: 548 nM

## O=C(Cc1c[nH]cn1)N[C@@H](COCc1ccccc1)C(=O)Nc1ccc(OCc2ccccc2)cc1
[8]
  IC50: 152 nM

## O=C(Cc1c[nH]cn1)N[C@@H](COCc1ccccc1)C(=O)Nc1ccc(Oc2ccc(F)cc2)cc1
[12]
  concentration at 1 h: 8 µM
[13]
  inhibition in vivo at 300 mg/kg: 54%
[2]
  metabolised at 0.5 h, 15 µM: 9%
[14]
  concentration at 4 h: 3 µM
[15]
  Activity: Non-toxic
[5]
  IC50: > 10000 nM
[6]
  IC50: 284 nM
[8]
  IC50: 13 nM
[10]
  IC50: > 10000 nM

## O=C(Cc1cnc[nH]1)N[C@@H](COCc1ccccc1)C(=O)Nc1ccc(Oc2ccccc2)cc1
[1]
  concentration at 4 h: 0.3 µM
[12]
  concentration at 1 h: 5 µM
[2]
  metabolised at 0.5 h, 15 µM: 28%
[16]
  concentration at 1 h: 4.4 µM
[14]
  concentration at 4 h: 3 µM
[8]
  IC50: 33 nM

## O=C(Cc1cnc[nH]1)N[C@@H](CCCc1ccccc1)C(=O)Nc1ccc(Oc2ccccc2)cc1
[8]
  IC50: 14 nM

## O=C(Cc1cnc[nH]1)N[C@@H](COCc1ccccc1)C(=O)Nc1ccc(-c2ccccc2)cc1
[8]
  IC50: > 10000 nM

## O=C(Nc1ccc(Oc2ccc(F)cc2)cc1)[C@@H]1C[C@@H](Cc2ccccc2)CN1C(=O)Cc1cnc[nH]1
[1]
  concentration at 4 h: 9.8 µM
[3]
  IC50: 1180 nM
[16]
  concentration at 1 h: 26.2 µM
[4]
  IC50: 7150 nM
[7]
  IC50: < 205 nM
[8]
  IC50: 84.7 nM

## CN(C(=O)[C@H](COCc1ccccc1)NC(=O)Cc1cnc[nH]1)c1ccc(Oc2ccccc2)cc1
[8]
  IC50: 8280 nM

## O=C(Nc1ccc(Oc2ccc(F)cc2)cc1)[C@@H]1CN(Cc2ccccc2)CCN1C(=O)Cc1cnc[nH]1
[1]
  concentration at 4 h: 6.3 µM
[8]
  IC50: 84 nM
[9]
  concentration at 24 h: 9.2 µM

## O=C(Cc1cnc[nH]1)N[C@@H](Cc1ccccc1)C(=O)Nc1ccc(Oc2ccc(Cl)cc2)cc1
[8]
  IC50: 326 nM

## O=C(Cc1cc(Cl)ccc1Cl)N[C@@H](COCc1ccccc1)C(=O)Nc1ccc(Oc2ccccc2)cc1
[8]
  IC50: > 10000 nM

## CN(C(=O)Cc1c[nH]cn1)[C@@H](COCc1ccccc1)C(=O)Nc1ccc(Oc2ccccc2)cc1
[8]
  IC50: 181 nM

## CN(CC(=O)N[C@H](COCc1ccccc1)C(=O)Nc1ccc(Oc2ccccc2)cc1)C(=O)c1ccccc1
[8]
  IC50: > 10000 nM

## O=C(NC(COCc1ccccc1)C(=O)Nc1ccc(Oc2ccccc2)cc1)C1CC1 (racemic)
[8]
  IC50: 297 nM

## O=C(Nc1ccc(Oc2ccc(F)cc2)cc1)[C@@H]1C[C@H](Cc2ccc(F)cc2)CN1C(=O)Cn1cncn1
[3]
  IC50: 3780 nM
[4]
  IC50: > 20000 nM
[7]
  IC50: 1350 nM
[8]
  IC50: 48 nM

## O=C(Cc1cnc[nH]1)N[C@@H](COCc1ccccc1)C(=O)Nc1ccc(Nc2ccccc2)cc1
[8]
  IC50: 743 nM

## O=C(Cc1cnc[nH]1)N[C@@H](COCc1ccccc1)C(=O)Nc1ccc(Oc2ccccc2Cl)cc1
[8]
  IC50: > 10000 nM

## Cn1cnc(CC(=O)N[C@@H](COCc2ccccc2)C(=O)Nc2ccc(Oc3ccccc3)cc2)c1
[8]
  IC50: 228 nM

## O=C(Cc1cnc[nH]1)N[C@@H](COCc1ccccc1)C(=O)Nc1ccc2oc3ccccc3c2c1
[8]
  IC50: > 10000 nM

## O=C(Cc1cnc[nH]1)N[C@@H](COCc1ccccc1)C(=O)Nc1ccc(OC2CCCCC2)cc1
[8]
  IC50: 702 nM
